These results are taken from ChEMBL document CHEMBL4513216, “Probing the Open Global Health Chemical Diversity Library for Multistage-Active Starting Points for Next-Generation Antimalarials” (ACS Infect Dis, 2020).

A short description of the series: Toxicity liver stage against HepG2, at 10uM. The class given is cell-based. Also noted: test concentration 10 uM, cell line HepG2-A16-CD81EGFP. The conditions noted are these: human, HepG2-A16-CD81EGFP cells; read-out: INHIBITION
The procedure, abridged: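 Uninfected HepG2-A16-CD81EGFP cells, 3 × 10^3 per well, 1536-well, plated on prespotted compound at 10 μM final, parasite-free screening media added to match infected plates; puromycin 10 μM positive, DMSO 0.5% negative; run in parallel with 48 h PbLuc assay at 37 °C, 5% CO2; viability by CellTiter-Glo luminescence, normalized to controls.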
Consider `CN1CCN(C(=O)c2ccnc(N3CCOC(C(F)(F)F)C3)c2)CC1` (stereo unspecified), for which the cytotoxicity at 10 µM is -11.4%.
Turning to `CC(C)C(=O)N1CCC2(CC1)NC(=O)[C@H]1CN(C(=O)N(C)C)C[C@H]12`, the cytotoxicity at 10 µM amounted to 3.03%.
As to `CC(C)[C@H]1CN(C(=O)CO)C[C@@H]1N(C)C`, the cytotoxicity at 10 µM was determined as 7.1%.
With `Cc1ccc(C)c(S(=O)(=O)NC(=O)c2cccc3c2OCCO3)c1` the figure was -4.77%; with `O=C(O)CCc1cc2n(n1)CCCN(C(=O)c1ccc(Cl)s1)C2`, -6.06%.
In the case of `O=C(CCNc1ncccn1)NCc1ccc(Br)s1`, the cytotoxicity at 10 µM is 6.72%.
For `COc1cccc(CNc2cccnc2-n2cccn2)c1OC` the value was 1%.
With `NCCCC(=O)NCC1(O)CCN(c2ccnc3cccnc23)C1` (stereo unspecified), the cytotoxicity at 10 µM was found to be 1.58%.
`COc1ccc(OCCc2nnc(NC(C)=O)s2)cc1`: the cytotoxicity at 10 µM stood at 0.0869%.
In the case of `CCOCC(=O)N1Cc2cnc(-c3ccccc3)nc2C1`, the cytotoxicity at 10 µM was -1.08%.
In the case of `Cc1ccc(Nc2nccc(C3CCCN(CC(=O)N(C)C)C3)n2)nc1` (stereo unspecified), the cytotoxicity at 10 µM is -2.09%.
For `O=C(NCC1CC1)C1=NOC2(CCN(S(=O)(=O)c3cccs3)C2)C1` (stereo unspecified), the cytotoxicity at 10 µM was found to be 0.693%.
On to `CCc1nc(CN(C)C2CCN(CC(F)(F)F)C2)no1` (stereo unspecified), for which the cytotoxicity at 10 µM was -16.8%.
In the case of `CCOc1ccc(C(F)(F)F)cc1NC(=O)NCc1noc(C)n1`, the cytotoxicity at 10 µM is -5.1%.
For `O=C(C[C@@H]1COC[C@H]2CN(CC3CC3)C[C@@H]12)N1CCCCO1`, the cytotoxicity at 10 µM was 4.08%.
For `O=C(c1ccccc1)N1CC[C@H]2C[C@@H](c3nccs3)O[C@@H]2C1` the value was -5.44%; for `O=C1CC2(CCN(c3nncs3)C2)CN1c1cccc(F)c1` (stereo unspecified), -3.36%; for `O=C(NCCCNc1ccc(C(F)(F)F)cn1)c1ccc(F)cc1F`, 3.61%.
With `CC(Sc1n[nH]c(-c2ccc3c(c2)CCC3)n1)C(N)=O` (stereo unspecified) the figure was -0.665%.
For `CC1c2ncc(COCC3CC3)n2CCN1C` (stereo unspecified) the value was 7.83%.
As for `CCSc1ccc(C(=O)NCCc2nnc(-c3ccco3)[nH]2)cn1`, the cytotoxicity at 10 µM was found to be 10.7%.
In the case of `COc1cccc(COC(C)C(=O)N(C)Cc2nnc3n2CCC3)c1` (stereo unspecified), the cytotoxicity at 10 µM was determined as 6.32%.
For `O=C(COc1ccccc1)NS(=O)(=O)Cc1ccccc1` the value was -12.3%; for `COC(=O)c1ccc(C2SCC(=O)Nc3c2cnn3C2CCCC2)cc1` (stereo unspecified), 1.9%; for `CCC1(CO)CCCN(Cc2nccn2Cc2ccccc2)C1` (stereo unspecified), -7.35%.
With `Cc1cc2c(=O)n3c(nc2s1)CCN(C(=O)c1cnn(C)c1C)CC3` the figure was 0.359%; with `COc1cc(CCC(=O)N2CCC(c3cc4ncccc4[nH]3)CC2)on1`, 3.78%; with `Cc1cc(CN2CC[C@H]3C(=O)N(c4ccccc4)CCO[C@H]3C2)no1`, -5.59%.
`CCCN1CCCN(C(=O)Nc2ccc3c(c2)OCO3)CC1`: the cytotoxicity at 10 µM was -4.92%.
Take `Cc1ccc(-c2cc(CN3CCOC(Cn4cncn4)C3)on2)cc1` (stereo unspecified): the cytotoxicity at 10 µM is -8.65%.
For `Fc1ccc2[nH]c([C@H]3CCN(C4CCOCC4)C3)nc2c1` the value was 1.9%; for `CC1CN(CC(=O)NC(=O)NCc2ccccc2)CCO1` (stereo unspecified), -7.07%; for `CC(C)(NCCOc1ccc(CC#N)cc1)c1nccs1`, -3.25%.
As to `Cc1cc2nc(SCC(=O)N3CCOCC3)n(C(C)C)c(=O)c2[nH]1`, the cytotoxicity at 10 µM amounted to 11%.
With `COc1ccc(N2CCC(NS(=O)(=O)N(C)C(C)C)CC2)cc1` the figure was 6.62%.
Take `O=C(NCc1cccs1)c1nc2c(o1)CN(CC1CC1)C2`: the cytotoxicity at 10 µM is -2.83%.
As to `O=C(Cn1ccc(=O)cc1)N1C[C@@H]2CC[C@H]1CN(c1ncccn1)C2`, the cytotoxicity at 10 µM came out at 4.52%.
For `CCCS(=O)(=O)N1CCC(NC(=O)c2cc(CC)c(C)s2)CC1` the value was -4.61%; for `CCn1nnc(NCc2cc(Cl)cc(Cl)c2OC)n1`, 13.6%; for `CC(C)CS(=O)(=O)CC(=O)N1CCCC1c1noc(C2CC2)n1` (stereo unspecified), 13.4%.
Turning to `CC(NC(=O)N1CCC[C@H]1CO)c1noc(-c2ccccc2)n1` (stereo partly specified), the cytotoxicity at 10 µM was -6.67%.
For the molecule `Fc1cccc(-c2c[nH]c(C3CCCN3)n2)c1` (stereo unspecified), the cytotoxicity at 10 µM is -5.93%.
With `Cc1cccc2cc(CO)c(N3Cc4cnc(C(C)(C)C)nc4C3)nc12`, the cytotoxicity at 10 µM was 10.6%.
With `O=C(COCc1ccccc1Cl)N1CCCC(n2ccnc2)C1` (stereo unspecified) the figure was -25.1%.
With `COCCCN1CCCC1c1noc(C2CC2)n1` (stereo unspecified) the figure was -11.5%.
With `CCN(CC)C1COc2c(cc(Br)c(C)c2C)C1=O` (stereo unspecified) the figure was 0.331%.
As for `C[C@@H]1CN(c2ccc(Cl)cn2)C[C@@]1(O)C1CC1`, the cytotoxicity at 10 µM is -2.81%.
With `CC1CCC(NC(=O)c2nn(C)cc2I)CC1` (stereo unspecified) the figure was 11.8%.
For `O=C(N1CCCC1)N1CCC[C@]2(C[C@@H](OCc3ccncc3)CO2)C1` the value was 7.19%; for `CCC[C@H]1CN(S(C)(=O)=O)C[C@@H]1NC(=O)CCCn1ccnc1`, 4.47%.
In the case of `CC(C)N1CCC2(CCCN(C(=O)c3cncn3C)C2)CC1`, the cytotoxicity at 10 µM was -0.0499%.
With `CCN(C)c1ccc(C(=O)N(CCOC)Cc2ccccn2)cc1`, the cytotoxicity at 10 µM is -3.96%.
On to `Cc1cccc(S(=O)(=O)N2CCCc3c(c(=O)n(C)n3C)C2)c1`, for which the cytotoxicity at 10 µM was -2.08%.
With `CCO[C@@H]1CO[C@@]2(CCCN(Cc3scnc3C)C2)C1` the figure was -9.06%; with `CCc1cc(NC(=O)C2CCCN(C(=O)NCC(C)C)C2)[nH]n1` (stereo unspecified), -4.56%.
With `COc1cc(CNCCn2ccnc2)cc2c1OCO2` the figure was 5.17%; with `CCN(Cc1ccncc1)CC1(C)Cc2c(N)nc(N)nc2O1` (stereo unspecified), 2.15%.
In the case of `CCCc1nc(C)c(C(=O)NCc2ccc(C)n2C)s1`, the cytotoxicity at 10 µM came out at 16.5%.
For `CCCS(=O)(=O)N1CCc2c(COCC)cncc2C1` the value was 8.76%; for `CCc1ncc2c(n1)CN(c1cc(N3CCN(C)CC3)nc(N)n1)C2`, 22.8%.
With `Cc1nnc2n1CCN(C(=O)c1cnc3c(cnn3C(C)C)c1)C2` the figure was -6.69%; with `NC(=O)C1CN(C(=O)Cc2cccnc2)CCN(C2CCOCC2)C1` (stereo unspecified), -9.58%; with `Cc1cccc(-c2noc(CN3CCCCC3Cn3cncn3)n2)c1` (stereo unspecified), -4.32%.
With `CN(Cc1nnnn1C1CC1)c1cccc2ccccc12`, the cytotoxicity at 10 µM was determined as 8.38%.
As for `CO[C@H]1CC[C@H]2[C@H]1OCCN2C(=O)c1ccc(C)nc1`, the cytotoxicity at 10 µM is -141%.
For the molecule `CN(C)C[C@@H]1CN(C2CCN(c3ccccc3Cl)CC2)C[C@@H]1CO`, the cytotoxicity at 10 µM was -10.1%.
With `COc1ccc(CN2CC(O)CN(C(=O)OCC(C)C)CC2=O)cc1` (stereo unspecified) the figure was -7.34%; with `Cc1nn(C)cc1-c1cc(C(F)(F)F)c2c(C)nn(CC(=O)O)c2n1`, -4.79%; with `CCn1c(C)nnc1CN(C)C1CCN(CCCSC)C1` (stereo unspecified), -6.21%.
As for `Cc1ccc(CN2C[C@H]3C[C@H](C(=O)NCC4CC4)N(C)[C@H]3C2)o1`, the cytotoxicity at 10 µM was -3.13%.
For `COCCn1ccc(NCc2scnc2C)n1` the value was -2.9%.
